# How the values were obtained:
# Pseudomonas aeruginosa [1] = experiment: Antibacterial activity against multidrug resistant Pseudomonas aeruginosa BAA 2108 assessed as inhibition of bacterial growth incubated for 24 hrs in MHI medium by twofold serial dilution method; assay type: functional
# Escherichia coli [2] = experiment: Antibacterial activity against efflux pump lacking/recombinant OM pore producing Escherichia coli assessed as inhibition of bacterial growth; assay type: functional, organism-based
# Pseudomonas aeruginosa [3] = experiment: Antibacterial activity against efflux pump lacking Pseudomonas aeruginosa assessed as inhibition of bacterial growth; assay type: functional, organism-based
# Acinetobacter baumannii [4] = experiment: Antibacterial activity against recombinant OM pore producing Acinetobacter baumannii assessed as inhibition of bacterial growth; assay type: functional, organism-based
# Escherichia coli [5] = experiment: Antibacterial activity against Escherichia coli SQ110 incubated for 24 hrs by twofold serial dilution method; assay type: functional
# How it was run: (§1)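 MICs by twofold serial dilution in 96-well plates from 10 mM DMSO stocks. Cultures grown in the indicated media; for E. coli, A. baumannii and P. aeruginosa, inducers were 0.1% arabinose, 1% arabinose and 0.1 mM IPTG respectively.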
# Escherichia coli [6] = experiment: Antibacterial activity against recombinant OM pore producing Escherichia coli assessed as inhibition of bacterial growth; assay type: functional, organism-based
# Pseudomonas aeruginosa [7] = experiment: Antibacterial activity against efflux pump lacking/recombinant OM pore producing Pseudomonas aeruginosa incubated for 24 hrs by twofold serial dilution method; assay type: functional; how it was run: as §1
# Pseudomonas aeruginosa [8] = experiment: Antibacterial activity against multidrug resistant Pseudomonas aeruginosa BAA 2108 assessed as inhibition of bacterial growth incubated for 24 hrs in M9-MOPS medium by twofold serial dilution method; assay type: functional
# Acinetobacter baumannii [9] = experiment: Antibacterial activity against efflux pump lacking/recombinant OM pore producing Acinetobacter baumannii incubated for 24 hrs by twofold serial dilution method; assay type: functional; how it was run: as §1
# Escherichia coli [10] = experiment: Antibacterial activity against Escherichia coli SQ110 DTC incubated for 24 hrs by twofold serial dilution method; assay type: functional; how it was run: as §1
# Klebsiella pneumoniae [11] = experiment: Antibacterial activity against multidrug resistant Klebsiella pneumoniae ATCC43816 assessed as inhibition of bacterial growth incubated for 24 hrs in M9-MOPS medium by twofold serial dilution method; assay type: functional
# Acinetobacter baumannii [12] = experiment: Antibacterial activity against efflux pump lacking Acinetobacter baumannii assessed as inhibition of bacterial growth; assay type: functional, organism-based
# Pseudomonas aeruginosa [13] = experiment: Antibacterial activity against multidrug resistant Pseudomonas aeruginosa BAA 2109 assessed as inhibition of bacterial growth incubated for 24 hrs in MHI medium by twofold serial dilution method; assay type: functional
# Acinetobacter baumannii [14] = experiment: Antibacterial activity against multidrug resistant Acinetobacter baumannii Ab5075 assessed as inhibition of bacterial growth incubated for 24 hrs in MHI medium by twofold serial dilution method; assay type: functional
# Acinetobacter baumannii [15] = experiment: Antibacterial activity against wild type Acinetobacter baumannii assessed as inhibition of bacterial growth; assay type: functional, organism-based
# Pseudomonas aeruginosa [16] = experiment: Antibacterial activity against efflux pump lacking/recombinant OM pore producing Pseudomonas aeruginosa assessed as inhibition of bacterial growth; assay type: functional, organism-based
# Pseudomonas aeruginosa [17] = experiment: Antibacterial activity against wild type Pseudomonas aeruginosa assessed as inhibition of bacterial growth; assay type: functional, organism-based
# Klebsiella pneumoniae [18] = experiment: Antibacterial activity against multidrug resistant Klebsiella pneumoniae ATCC13883 assessed as inhibition of bacterial growth incubated for 24 hrs in M9-MOPS medium by twofold serial dilution method; assay type: functional
# Escherichia coli [19] = experiment: Antibacterial activity against efflux pump lacking/recombinant OM pore producing Escherichia coli incubated for 24 hrs by twofold serial dilution method; assay type: functional
# How it was run: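 E. coli efflux-knockout/hyperporinated strain grown in M9 medium with 50 mM MOPS (pH 7.2) and 0.2% xylose. OM pore induced with 0.1% arabinose. Compounds come from 10 mM DMSO stocks and are twofold serially diluted in 96-well plates.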
# Acinetobacter baumannii [20] = experiment: Antibacterial activity against multidrug resistant Acinetobacter baumannii Ab5075 assessed as inhibition of bacterial growth incubated for 24 hrs in M9-MOPS medium by twofold serial dilution method; assay type: functional
# Escherichia coli [21] = experiment: Antibacterial activity against wild type Escherichia coli assessed as inhibition of bacterial growth; assay type: functional, organism-based
# Klebsiella pneumoniae [22] = experiment: Antibacterial activity against multidrug resistant Klebsiella pneumoniae ATCC13883 assessed as inhibition of bacterial growth incubated for 24 hrs in MHI medium by twofold serial dilution method; assay type: functional
# Klebsiella pneumoniae [23] = experiment: Antibacterial activity against multidrug resistant Klebsiella pneumoniae ATCC43816 assessed as inhibition of bacterial growth incubated for 24 hrs in MHI medium by twofold serial dilution method; assay type: functional
# Klebsiella aerogenes [24] = experiment: Antibacterial activity against multidrug resistant Klebsiella aerogenes ATCC13048 assessed as inhibition of bacterial growth incubated for 24 hrs in M9-MOPS medium by twofold serial dilution method; assay type: functional
# Pseudomonas aeruginosa [25] = experiment: Antibacterial activity against recombinant OM pore producing Pseudomonas aeruginosa assessed as inhibition of bacterial growth; assay type: functional, organism-based
# Pseudomonas aeruginosa [26] = experiment: Antibacterial activity against multidrug resistant Pseudomonas aeruginosa BAA 2109 assessed as inhibition of bacterial growth incubated for 24 hrs in […] medium by twofold serial dilution method; assay type: functional
# Klebsiella aerogenes [27] = experiment: Antibacterial activity against multidrug resistant Klebsiella […] assessed as inhibition of bacterial growth incubated for 24 hrs in MHI medium by twofold serial dilution method; assay type: functional
# Acinetobacter baumannii [28] = experiment: Antibacterial activity against multidrug resistant Acinetobacter baumannii AYE assessed as inhibition of bacterial growth incubated for 24 hrs in MHI medium by twofold serial dilution method; assay type: functional
# Escherichia coli [29] = experiment: Antibacterial activity against Escherichia coli SQ110 DTC G2032A incubated for 24 hrs by twofold serial dilution method; assay type: functional
# How it was run: (§2)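 E. coli SQDTC (TolC-deficient, single rRNA operon) carrying LZD-resistant 23S rRNA substitutions. Compounds come from 10 mM DMSO stocks and are twofold serially diluted in 96-well plates.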
# Acinetobacter baumannii [30] = experiment: Antibacterial activity against multidrug resistant Acinetobacter baumannii AYE assessed as inhibition of bacterial growth incubated for 24 hrs in M9-MOPS medium by twofold serial dilution method; assay type: functional
# Escherichia coli [31] = experiment: Antibacterial activity against efflux pump lacking Escherichia coli assessed as inhibition of bacterial growth; assay type: functional, organism-based
# Acinetobacter baumannii [32] = experiment: Antibacterial activity against efflux pump lacking/recombinant OM pore producing Acinetobacter baumannii assessed as inhibition of bacterial growth; assay type: functional, organism-based
# Escherichia coli [33] = experiment: Antibacterial activity against Escherichia coli SQ110 DTC C2610A incubated for 24 hrs by twofold serial dilution method; assay type: functional; how it was run: as §2
# Klebsiella pneumoniae [34] = experiment: Antibacterial activity against multidrug resistant Klebsiella pneumoniae ATCC43816 assessed as inhibition of bacterial growth incubated for 24 hrs in MHI medium by twofold serial dilution method; settings: ATCC43816, 24 h
# Staphylococcus aureus = experiment: Antibacterial activity against Staphylococcus aureus ATCC 25923 incubated for 24 hrs by twofold serial dilution method; assay type: functional; how it was run: as §1
Structure (SMILES),MIC (Pseudomonas aeruginosa [1]),IC50 (Escherichia coli [2]),IC50 (Pseudomonas aeruginosa [3]),IC50 (Acinetobacter baumannii [4]),MIC (Escherichia coli [5]),IC50 (Escherichia coli [6]),MIC (Pseudomonas aeruginosa [7]),MIC (Pseudomonas aeruginosa [8]),MIC (Acinetobacter baumannii [9]),MIC (Escherichia coli [10]),MIC (Klebsiella pneumoniae [11]),IC50 (Acinetobacter baumannii [12]),MIC (Pseudomonas aeruginosa [13]),MIC (Acinetobacter baumannii [14]),IC50 (Acinetobacter baumannii [15]),IC50 (Pseudomonas aeruginosa [16]),IC50 (Pseudomonas aeruginosa [17]),MIC (Klebsiella pneumoniae [18]),MIC (Escherichia coli [19]),MIC (Acinetobacter baumannii [20]),further results
NCc1ccc(-c2ccc(N3C[C@H](CO)OC3=O)cc2F)cc1O,> 200 µM,10.3 µM,2.2 µM,37.6 µM,> 100 µM,23.3 µM,6.25 µM,> 200 µM,25 µM,25 µM,100 µM,15.4 µM,> 200 µM,> 200 µM,37.6 µM,0.2 µM,55.9 µM,50 µM,50 µM,> 200 µM,IC50 (Escherichia coli [21]): 66.1 µM; MIC (Klebsiella pneumoniae [22]): > 200 µM; MIC (Klebsiella pneumoniae [23]): > 200 µM; MIC (Klebsiella aerogenes [24]): 12.5 µM; IC50 (Pseudomonas aeruginosa [25]): 40.8 µM; MIC (Pseudomonas aeruginosa [26]): > 200 µM; MIC (Klebsiella aerogenes [27]): 200 µM; MIC (Acinetobacter baumannii [28]): > 200 µM; MIC (Escherichia coli [29]): 100 µM; MIC (Acinetobacter baumannii [30]): > 200 µM; IC50 (Escherichia coli [31]): 10 µM; IC50 (Acinetobacter baumannii [32]): 15.4 µM; MIC (Escherichia coli [33]): 50 µM
O=C1O[C@@H](CO)CN1c1ccc(-c2cccnc2)c(F)c1,> 200 µM,3.2 µM,4.7 µM,19 µM,> 100 µM,14.5 µM,6.25 µM,> 200 µM,12.5 µM,12.5 µM,> 200 µM,4.3 µM,> 200 µM,> 200 µM,19 µM,6 µM,> 100 µM,200 µM,25 µM,100 µM,MIC (Klebsiella pneumoniae [34]): > 200 µM; IC50 (Escherichia coli [21]): > 100 µM; MIC (Klebsiella pneumoniae [22]): > 200 µM; MIC (Klebsiella pneumoniae [23]): > 200 µM; MIC (Klebsiella aerogenes [24]): 200 µM; IC50 (Pseudomonas aeruginosa [25]): 75.3 µM; MIC (Staphylococcus aureus): 1.56 µM; MIC (Pseudomonas aeruginosa [26]): > 200 µM; MIC (Acinetobacter baumannii [28]): > 200 µM; MIC (Escherichia coli [29]): 50 µM; MIC (Acinetobacter baumannii [30]): 100 µM; IC50 (Escherichia coli [31]): 2.8 µM; IC50 (Acinetobacter baumannii [32]): 4.3 µM; MIC (Escherichia coli [33]): 25 µM
NCc1ccc(-c2ccc(N3C[C@H](CO)OC3=O)cc2F)cc1,> 200 µM,2.6 µM,3.3 µM,14.3 µM,> 100 µM,2.6 µM,12.5 µM,> 200 µM,25 µM,50 µM,200 µM,17.7 µM,> 200 µM,> 200 µM,54.5 µM,8.1 µM,23 µM,100 µM,> 100 µM,> 200 µM,MIC (Klebsiella pneumoniae [34]): > 200 µM; IC50 (Escherichia coli [21]): 18.1 µM; MIC (Klebsiella pneumoniae [22]): > 200 µM; MIC (Klebsiella pneumoniae [23]): > 200 µM; MIC (Klebsiella aerogenes [24]): 100 µM; IC50 (Pseudomonas aeruginosa [25]): 26.3 µM; MIC (Staphylococcus aureus): 6.25 µM; MIC (Pseudomonas aeruginosa [26]): > 200 µM; MIC (Acinetobacter baumannii [28]): > 200 µM; MIC (Escherichia coli [29]): 100 µM; MIC (Acinetobacter baumannii [30]): > 200 µM; IC50 (Escherichia coli [31]): 1.7 µM; IC50 (Acinetobacter baumannii [32]): 8.2 µM; MIC (Escherichia coli [33]): 50 µM
O=C1O[C@@H](CO)CN1c1ccc(-c2ccncc2)c(F)c1,≥ 200 µM,1.3 µM,8.1 µM,16.5 µM,> 100 µM,5.6 µM,3.12 µM,≥ 200 µM,6.25 µM,6.25 µM,200 µM,1.4 µM,> 200 µM,> 200 µM,16.5 µM,2.9 µM,44.2 µM,100 µM,6.25 µM,100 µM,IC50 (Escherichia coli [21]): 44.3 µM; MIC (Klebsiella pneumoniae [22]): 200 µM; MIC (Klebsiella pneumoniae [23]): > 200 µM; MIC (Klebsiella aerogenes [24]): 200 µM; IC50 (Pseudomonas aeruginosa [25]): 48.2 µM; MIC (Staphylococcus aureus): 1.56 µM; MIC (Pseudomonas aeruginosa [26]): > 200 µM; MIC (Klebsiella aerogenes [27]): 200 µM; MIC (Acinetobacter baumannii [28]): > 200 µM; MIC (Escherichia coli [29]): 25 µM; MIC (Acinetobacter baumannii [30]): 100 µM; IC50 (Escherichia coli [31]): 0.8 µM; IC50 (Acinetobacter baumannii [32]): 1.4 µM; MIC (Escherichia coli [33]): 6.25 µM

# Source: ChEMBL document CHEMBL5104202, “Structure-Uptake Relationship Studies of Oxazolidinones in Gram-Negative ESKAPE Pathogens” (J Med Chem, 2022)
